This series can be described thus: Toxicity liver stage against HepG2, at 10uM. It counts as cell-based. Details: test concentration 10 uM, cell line HepG2-A16-CD81EGFP. The conditions noted are these: human, HepG2-A16-CD81EGFP cells; read-out: INHIBITION
The procedure, abridged: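 Uninfected HepG2-A16-CD81EGFP cells, 3 × 10^3 per well, 1536-well, plated on prespotted compound at 10 μM final, parasite-free screening media added to match infected plates; puromycin 10 μM positive, DMSO 0.5% negative; run in parallel with 48 h PbLuc assay at 37 °C, 5% CO2; viability by CellTiter-Glo luminescence, normalized to controls.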

This is an account of results in ChEMBL document CHEMBL4513216, “Probing the Open Global Health Chemical Diversity Library for Multistage-Active Starting Points for Next-Generation Antimalarials” (ACS Infect Dis, 2020).

Each structure is given as a SMILES string.

In the case of `C[C@@H]1CN(CC(C)(C)N2CCOCC2)C[C@@]1(O)C1CC1`, the cytotoxicity at 10 µM stood at 2.93%.

`CN(C(=O)c1cc(F)ccc1F)[C@@H]1CC[C@@H](O)[C@@H]1O`: the cytotoxicity at 10 µM is -0.822%.

For the compound `COc1ccc2c(c1)OCC(CNC(=O)CCc1c(C)n[nH]c1C)C2` (stereo not given), the cytotoxicity at 10 µM is -48.5%.

Consider `O=C1CC(c2ccc(C(=O)O)cc2)c2ncn(-c3cccc(F)c3)c2N1` (stereo not given), for which the cytotoxicity at 10 µM was -4.74%.

`O=C(CN1CCCc2sccc2C1=O)NC1CCc2nccn2C1` (stereo not given): the cytotoxicity at 10 µM is 16.1%.

`O=C(CCc1ccsc1)Nc1ccnn1C1CCS(=O)(=O)C1` (stereo not given): the cytotoxicity at 10 µM was found to be 9.01%.

On to `O=C1CN(S(=O)(=O)c2ccc(F)cc2)CC(O)CN1CC1CC1` (stereo not given), for which the cytotoxicity at 10 µM is 0.227%.

Turning to `Cc1cc(CC(C)NC(=O)c2n[nH]c3c2CCC3)n[nH]1` (stereo not given), the cytotoxicity at 10 µM is -144%.

For `CN1CCC/C1=N\S(=O)(=O)c1ccc(NC(=O)c2ccc(Cl)s2)cc1`, the cytotoxicity at 10 µM was determined as 1.55%.

For the compound `COc1ccc2c(ccn2CCC(=O)NCCC(=O)O)c1`, the cytotoxicity at 10 µM stood at 6.81%.

As for `CN(C)c1nc(N)nc(CN2CCCC2c2cccs2)n1` (stereo not given), the cytotoxicity at 10 µM came to 5.21%.

As for `CC(=O)Nc1nc(C(=O)N2CCC(Nc3cccnn3)CC2)cs1`, the cytotoxicity at 10 µM is -4.67%.

Consider `O=C(CCCc1ccccn1)N1CCC(Nc2cccnn2)CC1`, for which the cytotoxicity at 10 µM was -9.73%.

Consider `CCN1CCCN(c2ncccc2C(=O)N2CCCCC2)CC1`, for which the cytotoxicity at 10 µM is -5.1%.

On to `Cn1nc(C2CCCN(Cc3cccc(F)c3)C2)c2nccnc21` (stereo not given), for which the cytotoxicity at 10 µM was -3.96%.

As to `O=C(c1ccc(Cl)s1)N1CCC2(COc3ncccc3S(=O)(=O)N2)C1` (stereo not given), the cytotoxicity at 10 µM was 8.77%.

As to `COCCn1/c(=N\C(=O)CN(C)S(C)(=O)=O)sc2cc(Cl)ccc21`, the cytotoxicity at 10 µM is -13.7%.

Take `CCc1ncc(CN2CCN(c3cc(NC4CC4)nc(N)n3)CC2)cn1`: the cytotoxicity at 10 µM was -3.44%.

In the case of `Cc1cnn(C2CCCN(C(=O)c3ccc(OCC4CC4)nc3)C2)c1` (stereo not given), the cytotoxicity at 10 µM is -4.04%.

For the compound `c1ccc(CSc2nnc(C3CC3)s2)nc1`, the cytotoxicity at 10 µM came to 0.873%.

As for `Fc1ccc(CN2CCCC2Cn2cccn2)c2ncccc12` (stereo not given), the cytotoxicity at 10 µM was -5.11%.

On to `Cn1ncc2c1NC(=O)CC2c1ccccc1Br` (stereo not given), for which the cytotoxicity at 10 µM turned out to be 49%.

Regarding `COCCCN(C(=O)c1ccc(-n2ccnc2)cc1)C1CCN(C)CC1`, the cytotoxicity at 10 µM was -15.8%.

On to `COc1cc(-c2nc3c([nH]2)CCCNC3=O)cc(OC)c1OC`, for which the cytotoxicity at 10 µM stood at 9.62%.

In the case of `COc1ccc(F)cc1C(=O)Nc1nnc(C)s1`, the cytotoxicity at 10 µM was found to be 11.1%.

With `O=C(CC(F)(F)F)N1C[C@@H]2CC[C@H]1CN(Cc1ccccc1)C2`, the cytotoxicity at 10 µM is -3.63%.

As to `CCC1=N[C@@]2(CC[C@@H]3CN(S(=O)(=O)CC)C[C@@H]32)C(=O)N1CC`, the cytotoxicity at 10 µM came to 5.22%.

As for `COc1cc(NC2CCCN(c3ncccn3)C2)cc(OC)c1` (stereo not given), the cytotoxicity at 10 µM is -16%.

As for `COc1ccc(-c2nccn2CCN2CCCCC2)c(OC)c1OC`, the cytotoxicity at 10 µM stood at 4.74%.

Take `Cc1csc(C(Cc2ccsc2)NC(=O)c2cc(=O)n(C)c(=O)n2C)n1` (stereo not given): the cytotoxicity at 10 µM is -12.3%.

`Fc1ccc(OCc2nnc([C@H]3CCN(Cc4ccccn4)C3)o2)cc1`: the cytotoxicity at 10 µM came out at 0.413%.

Regarding `O=C(NCc1ccnc(OCC2CC2)c1)C1COc2ccccc2O1` (stereo not given), the cytotoxicity at 10 µM was -3.88%.

Turning to `Cc1nc2ccccc2nc1CN(C)C1CCCN(c2cccnn2)C1` (stereo not given), the cytotoxicity at 10 µM is -9.71%.

For the compound `CN(C)CCC1CCN(Cc2ccn(C)c(=O)c2)CC1`, the cytotoxicity at 10 µM is -12.5%.

Consider `Cc1ccc(C(=O)N2CCO[C@H]3[C@@H](OCc4ccccn4)CC[C@@H]32)o1`, for which the cytotoxicity at 10 µM was -2.42%.

In the case of `C[C@@H]1CN(C2CCOCC2)C[C@]12CCN(c1cccnc1)C2=O`, the cytotoxicity at 10 µM was 5.95%.

On to `CCN(CC)C(=O)c1nc2c(s1)CCN(Cc1cccc(OC)c1)CC2`, for which the cytotoxicity at 10 µM worked out at 2.77%.

With `CC(C)Cc1noc(CN2CCOC(Cn3cncn3)C2)n1` (stereo not given), the cytotoxicity at 10 µM is -2.58%.

With `CCN(C)C[C@@H]1CN(S(=O)(=O)c2cccc(C#N)c2)C[C@@H]1CO`, the cytotoxicity at 10 µM is 5.45%.

In the case of `O=C(Cn1ccc2ccc(Br)cc21)NCc1ccc(C(=O)O)cc1`, the cytotoxicity at 10 µM stood at 6.46%.

Consider `Cc1csc(CN2C[C@@H]3COC[C@]3(C(=O)NCc3ccco3)C2)n1`, for which the cytotoxicity at 10 µM was -105%.

Regarding `CCn1c(C)nnc1SCCNc1nc(C)ncc1S(C)(=O)=O`, the cytotoxicity at 10 µM is -4.19%.

`CS(=O)(=O)c1nccn1Cc1ccc(F)cc1Cl`: the cytotoxicity at 10 µM was -4.99%.

`O=C([C@@H]1CCO[C@@H]2CCN(CC3CCOCC3)C[C@H]21)N1CCCC1`: the cytotoxicity at 10 µM was -114%.

Take `CC1(C)COCCN1C(=O)CCc1nc(-c2ccccn2)no1`: the cytotoxicity at 10 µM is -4.59%.

Turning to `O=C(N1CCCO1)[C@]12COC[C@H]1CN(Cc1cccnc1)C2`, the cytotoxicity at 10 µM was found to be 8.25%.

For the compound `Cc1cc(C)n(CC2CN(Cc3ccc4c(c3)OCCO4)CCO2)n1` (stereo not given), the cytotoxicity at 10 µM is -22.3%.

`CCN(CC)CCCC(C)NC(=O)c1ccccc1-n1cccn1` (stereo not given): the cytotoxicity at 10 µM is 15.9%.

In the case of `CS(=O)(=O)N1CCCC12CCCN(S(=O)(=O)c1ccc(F)c(F)c1)C2` (stereo not given), the cytotoxicity at 10 µM was found to be 1.46%.

For the compound `CC(C)C[C@H](NC(=O)Cn1ccc2c(Cl)cccc21)C(=O)O`, the cytotoxicity at 10 µM stood at 5.19%.

For the compound `COCC(=O)N1CC[C@@H]2O[C@H](COCc3ccncc3)CC[C@@H]21`, the cytotoxicity at 10 µM stood at 2.6%.

On to `NC(=O)c1cccc(OCC(=O)N2CCCC(n3cccn3)C2)c1` (stereo not given), for which the cytotoxicity at 10 µM was -13.5%.

Turning to `OC(CNCCn1cccn1)c1ccc(Br)cc1` (stereo not given), the cytotoxicity at 10 µM is -19.9%.

Turning to `CN1CCN(c2cc(NC(=O)Cn3ccc4ccccc43)ncn2)CC1`, the cytotoxicity at 10 µM was -0.973%.

Take `O=C(OCC1CCN(c2ccccc2)C1)c1cscn1` (stereo not given): the cytotoxicity at 10 µM came to 1.27%.

On to `Cc1nc(-c2cc(C(=O)O)co2)cs1`, for which the cytotoxicity at 10 µM amounted to 3.39%.

`Cc1csc(CCNC(=O)C2CCN(CC(N)=O)CC2)n1`: the cytotoxicity at 10 µM was -5.26%.

With `COc1ccc(S(=O)(=O)Nc2cnc(N(C)C)nc2)cc1`, the cytotoxicity at 10 µM was -4.45%.

On to `CC(C(=O)NCCN1CCCCCC1)n1cncn1` (stereo not given), for which the cytotoxicity at 10 µM is -1.4%.

For `CC(c1ccco1)N(C)Cc1nc2c(cnn2C)c(=O)[nH]1` (stereo not given), the cytotoxicity at 10 µM was -3.29%.

With `CC(=O)N1CCCC1c1nc(C)cc(-c2ccc(F)cc2)n1` (stereo not given), the cytotoxicity at 10 µM worked out at 9.88%.

For `CCCNC(=O)CN1CCOC(c2ccc(Br)cc2)C1` (stereo not given), the cytotoxicity at 10 µM was -2.56%.

Regarding `O=S(=O)(C1CC1)N1CCC2(CC1)CN(Cc1ccccn1)CCO2`, the cytotoxicity at 10 µM was -0.358%.

`CC1(C)OCC2(CO1)CN(S(=O)(=O)c1ccc(Br)s1)C2`: the cytotoxicity at 10 µM was -7.31%.

Regarding `Cc1occc1C(=O)N1CCc2c(COCC3CC3)cncc2C1`, the cytotoxicity at 10 µM is -0.799%.

`Cc1ccoc1C(=O)N1CC[C@H]2[C@H](C[C@@H](CN3CCCC3)N2C)C1`: the cytotoxicity at 10 µM came out at 4.42%.

With `CCOc1ccc(CC(=O)N2CCCC2c2cc(C)on2)cc1` (stereo not given), the cytotoxicity at 10 µM was -46%.

Turning to `O=S(=O)(c1ccc(-c2cnco2)cc1)N1CCC2(CCCNC2)C1` (stereo not given), the cytotoxicity at 10 µM was -27.3%.

Take `Clc1ccccc1-c1cc(CNc2ncnc3c2CCNCC3)no1`: the cytotoxicity at 10 µM is 24.6%.

With `CCOCC1c2c(ncn2C)CCN1C(=O)c1cscn1` (stereo not given), the cytotoxicity at 10 µM was -98.2%.

Consider `O=C(CN1CCN(C(=O)c2cccc(-c3ccoc3)c2)CC1)C1CC1`, for which the cytotoxicity at 10 µM is 0.504%.

With `O=C(NCC1CCC(c2ccnc3ncnn23)CC1)C1CC1` (stereo not given), the cytotoxicity at 10 µM came out at 9.17%.

As to `COc1ccnc(NC2CCN(CC(=O)Nc3ccccc3)CC2)n1`, the cytotoxicity at 10 µM was -11%.

`O=C(c1ccn(COc2ccc(F)cc2)n1)N1CCCC1`: the cytotoxicity at 10 µM turned out to be 6.25%.

For `CCN(CC(=O)NC(C)C)S(=O)(=O)N1CCCCC1C` (stereo not given), the cytotoxicity at 10 µM was -1.14%.

For `COc1cc(C(C)=O)ccc1SCC(=O)Nc1ccccn1`, the cytotoxicity at 10 µM was determined as 11.7%.

For the compound `COC[C@@H]1CC[C@H]2[C@H](CCN2C(=O)c2ccncc2F)O1`, the cytotoxicity at 10 µM was -8.82%.

As to `Cc1cccc(CN2CCC3(CCCN(CC(=O)N(C)C)C3)C2)n1` (stereo not given), the cytotoxicity at 10 µM is -101%.

`Cc1cc(C(=O)N(C)Cc2cnn(C)c2)c(NC(=O)C(C)(C)C)s1`: the cytotoxicity at 10 µM stood at 0.254%.

Take `CN(Cc1ncc(-c2ccccc2C(=O)O)s1)c1ncccn1`: the cytotoxicity at 10 µM stood at 1.69%.

Turning to `CN(C)Cc1nnc(C(=O)N(C)Cc2ccc(F)cc2)o1`, the cytotoxicity at 10 µM was 0.624%.

On to `Cc1n[nH]c(C)c1CNCC(O)c1ccc(F)c(F)c1` (stereo not given), for which the cytotoxicity at 10 µM was 4.32%.

Regarding `CCOCc1nc2c(c(NCc3cc(C)on3)n1)CCN(C(C)=O)CC2`, the cytotoxicity at 10 µM worked out at 2.24%.

With `c1cnnc(N2CCCC(NCc3nc(-c4ccco4)no3)C2)c1` (stereo not given), the cytotoxicity at 10 µM was -20%.

Regarding `COc1cccc(C(=O)C2CCCN(c3nccc(N)n3)C2)c1` (stereo not given), the cytotoxicity at 10 µM was -1.82%.

Consider `O=C(c1ccnnc1)N1CCCn2nnc(COCC3CC3)c2C1`, for which the cytotoxicity at 10 µM was 7.95%.

As for `CC(C)=CCC1(CO)CCCN(S(=O)(=O)N2CCCC2)C1` (stereo not given), the cytotoxicity at 10 µM was -3.38%.

As to `O=C(O)CCc1cccc(C2CCCN2Cc2cccc(Cl)c2)n1` (stereo not given), the cytotoxicity at 10 µM is -22.6%.

As for `Cn1nc(C2CCCN2)c2c(C(=O)NCC(F)(F)F)cc(C3CC3)nc21` (stereo not given), the cytotoxicity at 10 µM was 13.1%.

Regarding `Cc1nc(CC(=O)N2CCCCC2Cn2cccn2)cs1` (stereo not given), the cytotoxicity at 10 µM was -1.55%.

Turning to `Cc1ccccc1SCC(=O)NC1CCC(O)CC1` (stereo not given), the cytotoxicity at 10 µM was 9.58%.

Take `CC(C)Cn1cc2nc(N3CCCC3)[nH]cc-2c1=O`: the cytotoxicity at 10 µM is 9.6%.

`COc1ccccc1CC(=O)N1CCC(NCc2cccnc2)CC1`: the cytotoxicity at 10 µM was -5.7%.

Regarding `CNC(=O)NC(C)c1c(F)cccc1Cl` (stereo not given), the cytotoxicity at 10 µM was -6.2%.

For the compound `CC(Cn1ccnc1)NC(=O)N(C)Cc1ccc2c(c1)OCCO2` (stereo not given), the cytotoxicity at 10 µM was -29.5%.
